In one experiment the test system is K562 cell line. In words: CCK-8 antiproliferative assay, K562. Type of experiment: cell-based. Particulars: for IC50 / inhibition at 0.1 µM / inhibition at 1 µM: Homo sapiens, K562, 72 h; for IC50: read-out: IC50 (µM) K562; for inhibition at 0.1 µM / inhibition at 1 µM: read-out: Inhibition rate (%); for fold decrease in antiproliferative activities of K562 cell lines: relative to 12d. The gist of the method:
(§1)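 Cells were grown in RPMI-1640 with 10% FBS at 37 °C in 5% CO2. About 3.5 × 10^3 cells/well were seeded, grown 24 h, then given test compound at several concentrations for 72 h in triplicate wells. CCK-8 was added for 2–3 h and OD read at 450 nm to give inhibition rate or IC50. K562 screen: mean of ≥2 independent experiments. Five-line panel: mean ± SD of three.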
On the technique in general: Tetrazolium dyes change colour on reduction, which living cells bring about.

In a further experiment the test system is normal cell line HFL-1. In words: CCK-8 assay, normal cell line HFL-1. Type of experiment: cell-based. The conditions noted are these: Homo sapiens, HFL1, 72 h, read-out: IC50 (µM) HFL-1. In short, it runs like this: as §1
In another experiment the test system is Hela. Briefly: CCK-8 antiproliferative assay, Hela. Type of experiment: cell-based. Particulars: Homo sapiens, HeLa, 72 h, read-out: IC50 (µM) Hela. In short, it runs like this:
as §1

In another experiment the test system is H22. In words: CCK-8 antiproliferative assay, H22. The format is cell-based, mouse. The conditions noted are these: Mus musculus, H22, 72 h, read-out: IC50 (µM) H22. In short, it runs like this: as §1
The next experiment concerns A549. Briefly: CCK-8 antiproliferative assay, A549. The format is cell-based. The conditions noted are these: Homo sapiens, A549, 72 h, read-out: IC50 (µM) A549. The gist of the method: as §1
For experiment [1], the system named is colchicine binding site on tubulin. In words: [3H]-colchicine competition scintillation proximity assay. Particulars: tubulin 1 µM, [3H]-colchicine 5 µM. In short, it runs like this:
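Competition scintillation proximity assay. Test compound was added to buffer (80 mM PIPES pH 6.8, 1 mM EGTA, 1 mM MgCl2, 10% glycerol, 1 mM GTP) containing tubulin 1 µM, then [3H]-colchicine 5 µM. After 2 h incubation, streptavidin-labelled SPA beads were added and radioactivity counted. Percent inhibition of colchicine binding was reported as mean ± SD of three independent experiments.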

The test system of another experiment is H22 allograft. In words: H22 allograft mice model, in vivo antitumor effect. Particulars: 20 mg/kg i.v. once a day, three weeks, by tumour weight. In short, it runs like this:
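H22 cells in log phase (1 × 10^7 cells/mL, 0.1 ml) were injected s.c. into the right flank. Tumour size and body weight were recorded every two days. Mice were sacrificed at about 21 days. TGI (%) = (1 − Wt/Wc) × 100, using mean tumour weights.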

By IC50 is commonly meant the concentration that inhibits the measured activity by half. Broadly, the inhibition is how much of the control response was suppressed. Turning to `COc1ccc(CC2Cc3cc(OC)c(OC)c(OC)c3C2)cc1N` (stereo not drawn) [Compound 12j, 2-methoxy-5-((4,5,6-trimethoxy-2,3-dihydro-1H-inden-2-yl)methyl)aniline], the IC50 in the experiment on K562 cell line was 0.068 ± 0.006 µM; in the experiment with normal cell line HFL-1, 0.59 ± 0.062 µM; in the experiment on Hela, 0.136 ± 0.011 µM; in the experiment with H22, 0.093 ± 0.005 µM; in the experiment with A549, 0.212 ± 0.013 µM. In addition, in the experiment with K562 cell line, the inhibition at 0.1 µM is 68.7%. In the experiment with K562 cell line, the inhibition at 1 µM was found to be 86.6%.
With `COc1cc2c(c(OC)c1OC)CC(Cc1ccc3[nH]ccc3c1)C2` (stereo not drawn) [Compound 12t, 5-((4,5,6-trimethoxy-2,3-dihydro-1H-inden-2-yl)methyl)-1H-indole], the IC50 in the experiment on K562 cell line is 0.176 ± 0.024 µM; in the experiment on normal cell line HFL-1, 0.552 ± 0.075 µM; with Hela it was 0.284 ± 0.014 µM; with H22 it was 0.254 ± 0.02 µM; with A549, 0.277 ± 0.029 µM. Also, the inhibition at 0.1 µM in the experiment with K562 cell line was 50.4%. Moreover, in the experiment on K562 cell line, the inhibition at 1 µM came to 88.6%.
Regarding `COc1ccc(CC2Cc3c(cc(OC)c(OC)c3OC)O2)cc1O` (stereo not drawn) [Compound 15c, 2-methoxy-5-((4,5,6-trimethoxy-2,3-dihydrobenzofuran-2-yl)methyl)phenol], the concentration for half-maximal inhibition (IC50) with K562 cell line was 0.1 ± 0.007 µM; in the experiment on normal cell line HFL-1, 3.58 ± 0.548 µM; in the experiment on Hela, 0.309 ± 0.032 µM; in the experiment with H22 it was 0.114 ± 0.023 µM; with A549 it was 0.341 ± 0.064 µM. Further, the inhibition at 0.1 µM with K562 cell line came to 52.1%. Besides, in the experiment on K562 cell line, the inhibition at 1 µM is 87.5%.
On to `COc1ccc(CC2Cc3cc(O)c(OC)cc3C2)cc1O` (stereo not drawn) [Compound 15b, 2–(3-hydroxy-4-methoxybenzyl)-6-methoxy-2,3-dihydro-1H-inden-5-ol], for which the IC50 in the experiment with K562 cell line came to 0.425 ± 0.027 µM; in the experiment on normal cell line HFL-1, 11.3 ± 1.4 µM; in the experiment on Hela it was 3.17 ± 0.108 µM; in the experiment on H22 it was 0.575 ± 0.041 µM; in the experiment with A549 it was 2.01 ± 0.117 µM. In the experiment with K562 cell line, the inhibition at 0.1 µM was determined as 31.4%. Moreover, in the experiment on K562 cell line, the inhibition at 1 µM is 89.2%. Further, the “fold decrease in antiproliferative activities of K562 cell lines” value in the experiment with K562 cell line is approximately 15 fold.
Regarding `COc1cc2c(c(OC)c1OC)CC(Cc1ccc3c(c1)CCO3)C2` (stereo not drawn) [Compound 12q, 5-((4,5,6-trimethoxy-2,3-dihydro-1H-inden-2-yl)methyl)-2,3-dihydrobenzofuran], the IC50 is 0.079 ± 0.009 µM in the experiment on K562 cell line; 0.398 ± 0.023 µM with normal cell line HFL-1; 0.183 ± 0.009 µM in the experiment with Hela; 0.104 ± 0.004 µM in the experiment with H22; 0.22 ± 0.015 µM with A549. Also, the inhibition at 0.1 µM in the experiment with K562 cell line is 83.6%. In addition, the inhibition at 1 µM with K562 cell line came to 91.9%.
With `COc1ccc(CC2Cc3cc(OC)c(OC)c(OC)c3C2=O)cc1O` (stereo not drawn) [Compound 15d, 2–(3-hydroxy-4-methoxybenzyl)-5,6,7-trimethoxy-2,3-dihydro-1H-inden-1-one], the half-inhibitory concentration (IC50) with K562 cell line was 0.774 ± 0.051 µM; with normal cell line HFL-1 it was 6.96 ± 0.843 µM; in the experiment with Hela, 3.41 ± 0.186 µM; in the experiment with H22, 1.13 ± 0.058 µM; in the experiment on A549, 2.95 ± 0.154 µM. In addition, in the experiment on K562 cell line, the inhibition at 0.1 µM was 39%. In addition, the inhibition at 1 µM in the experiment with K562 cell line came out at 63%.
For the compound `COc1cc2c(c(OC)c1OC)CC(Cc1ccccc1)C2` (stereo not drawn) [Compound 12l, 2-benzyl-4,5,6-trimethoxy-2,3-dihydro-1H-indene], in the experiment with K562 cell line, the inhibition at 0.1 µM was determined as 1.03% and the inhibition at 1 µM came to 7.29%.
As to `COc1cc2c(c(OC)c1OC)CC(Cc1ccc3ccn(C)c3c1)C2` (stereo not drawn) [Compound 12x, 1-methyl-6-((4,5,6-trimethoxy-2,3-dihydro-1H-inden-2-yl)methyl)-1H-indole], in the experiment with K562 cell line, the inhibition at 0.1 µM was found to be 12.5% and the inhibition at 1 µM came out at 74.9%.
In the case of `COc1cc2c(c(OC)c1OC)CC(Cc1ccc3c(ccn3C)c1)C2` (stereo not drawn) [Compound 12w, 1-methyl-5-((4,5,6-trimethoxy-2,3-dihydro-1H-inden-2-yl)methyl)-1H-indole], in the experiment with K562 cell line, the inhibition at 0.1 µM turned out to be 10% and the inhibition at 1 µM worked out at 85.8%.
Consider `COc1ccc(CC2Cc3cc(OC)c(OC)c(OC)c3C2)cn1` (stereo not drawn) [Compound 12k, 2-methoxy-5-((4,5,6-trimethoxy-2,3-dihydro-1H-inden-2-yl)methyl)pyridine], for which, in the experiment on K562 cell line, the inhibition at 0.1 µM amounted to 4.12% and the inhibition at 1 µM was 13.9%.
On to `COc1ccc(/C=C\c2cc(OC)c(OC)c(OC)c2)cc1O` [CA-4, Combretastatin A-4, reference compound], for which the half-inhibitory concentration (IC50) amounted to 0.004 ± 0.001 µM in the experiment with K562 cell line; 0.139 ± 0.017 µM in the experiment with normal cell line HFL-1; 0.026 ± 0.006 µM in the experiment on Hela; 0.01 ± 0.002 µM in the experiment with H22; 0.032 ± 0.005 µM in the experiment on A549. In the experiment on K562 cell line, the inhibition at 0.1 µM came out at 88.3%. In the experiment on K562 cell line, the inhibition at 1 µM amounted to 92%. Besides, the figures for the “Inhibition (%) of colchicine binding” value in experiment [1] (compound 1 µM) and in experiment [1] (compound 5 µM) were 78.55 ± 1.85% and 87.35 ± 1.37%, respectively. Besides, the “tumour growth inhibition (TGI) value” in the experiment with H22 allograft is reported as 59.19%.
With `COc1ccc(CC2Cc3cc(OC)c(OC)cc3C2)cc1O` [Compound 15a, 5-((5,6-dimethoxy-2,3-dihydro-1H-inden-2-yl)methyl)-2-methoxyphenol], the concentration for half-maximal inhibition (IC50) in the experiment on K562 cell line was 0.192 ± 0.013 µM; in the experiment with normal cell line HFL-1, 5 ± 0.306 µM; in the experiment on Hela, 0.317 ± 0.027 µM; in the experiment on H22 it was 0.307 ± 0.015 µM; in the experiment with A549, 0.753 ± 0.04 µM. In addition, the inhibition at 0.1 µM with K562 cell line was 45.6%. In the experiment on K562 cell line, the inhibition at 1 µM came to 81.5%. Also, the “fold decrease in antiproliferative activities of K562 cell lines” value with K562 cell line is listed as “about 7 fold”.

The values are drawn from publication PMC10438863 (Journal of Enzyme Inhibition and Medicinal Chemistry, 2023).
